Laboratory results: ChEMBL document CHEMBL1148991, “Antifungal flavonoids from Hildegardia barteri” (J Nat Prod, 2005)
Values after ≈ are worked out from the molar mass of the structure shown.

How the values were obtained:
Format in all cases: functional, organism-based
[1] = system: Candida albicans; test: Antifungal activity against azole-sensitive Candida albicans by broth microdilution assay
Outline: (§1)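 Follow-up panel of recent drug-resistant and drug-sensitive clinical Candida isolates, tested alongside quality control strains C. krusei ATCC 6258 and C. parapsilopsis ATCC 22019.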

[2] = system: Candida albicans; test: Antifungal activity against polyene-resistant Candida albicans by broth microdilution assay; outline: as §1
[3] = system: Nakaseomyces glabratus; test: Antifungal activity against polyene-resistant Candida glabrata by broth microdilution assay; outline: as §1
[4] = system: Candida albicans; test: Antifungal activity against azole-resistant Candida albicans by broth microdilution assay; outline: as §1
[5] = system: Nakaseomyces glabratus; test: Antifungal activity against azole-resistant Candida glabrata by broth microdilution assay; outline: as §1
[6] = system: Pichia kudriavzevii; test: Antifungal activity against azole-resistant Candida krusei by broth microdilution assay; outline: as §1

Compound	IC50 [1] [µg/mL]	IC50 [2] [µg/mL]	IC50 [3] [µg/mL]	IC50 [4] [µg/mL]	IC50 [5] [µg/mL]	IC50 [6] [µg/mL]
Oc1cc2c(cc1O)[C@@H]1Oc3cc4c(cc3[C@@H]1CO2)OCO4	128 (≈ 426 µM)	128 (≈ 426 µM)	32 (≈ 107 µM)	32 (≈ 107 µM)	32 (≈ 107 µM)	128 (≈ 426 µM)
C[C@@H]1[C@H](O)[C@@H](C)/C=C/C=C/C=C/C=C/C=C/C=C/C=C/[C@H](O[C@@H]2O[C@H](C)[C@@H](O)[C@H](N)[C@@H]2O)C[C@@H]2O[C@](O)(C[C@@H](O)C[C@@H](O)[C@H](O)CC[C@@H](O)C[C@@H](O)CC(=O)O[C@H]1C)C[C@H](O)[C@H]2C(=O)O [AMPHOTERICIN B]	–	3 (≈ 3.25 µM)	4 (≈ 4.33 µM)	–	–	–
Cc1c(O)c(C)c2c(c1O)C(=O)C[C@@H](c1ccc(O)cc1)O2 [FARREROL]	> 32	> 32	> 32	> 32	> 32	> 32
OC(Cn1cncn1)(Cn1cncn1)c1ccc(F)cc1F [FLUCONAZOLE]	0.12 (≈ 0.392 µM)	–	–	256 (≈ 836 µM)	256 (≈ 836 µM)	128 (≈ 418 µM)
COc1cc2c(cc1O)C[C@H](c1cc3c(cc1O)OCO3)CO2 [HILDEGARDIOL]	> 128	> 128	> 128	≥ 64	≥ 64	> 128
C[C@@H](c1ncncc1F)[C@](O)(Cn1cncn1)c1ccc(F)cc1F [VORICONAZOLE]	0.007 (≈ 0.02 µM)	–	–	4 (≈ 11.5 µM)	8 (≈ 22.9 µM)	1 (≈ 2.86 µM)
